Test results taken from PubChem BioAssay AID504674 (Southern Research Specialized Biocontainment Screening …, 2011).
Activity calls are given as the source filed them.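 How the source made its calls: active means cell viability under 70% at any tested concentration, a measure not printed in our tables; inactive means the rest.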

tested on: HEp-2 viability, ATP luminescence (CellTiter-Glo); test: cytotoxicity in uninfected HEp-2 cells, dose response, cytotoxicity control for RSV inhibitor project, cell-based, CellTiter-Glo, synthesized compounds, set 7 (AID 504674)
How it was run: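 Test system: HEp-2 human cell line, cell viability. Amount: 10,595 cells/well. Buffer or medium: DMEM/F12. Doses: 8 points, 1:2 steps, 50–0.39 µM, 0.5% DMSO. Timing: 6 d compound exposure, 37 °C. Signal: ATP luminescence with CellTiter-Glo reagent. Measure: % viability and CC50 (4-parameter fit, 0–100 bounds). Controls: cell-only wells as reference. Repeats: triplicate.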

Structure (SMILES) | CC50
COc1ccc(C)c(NC(=O)[C@@H]2CCCN2S(=O)(=O)c2cccc3cccnc23)c1 | > 50 µM (inactive)
COCCCNC(=O)c1ccc(Cn2c(=O)c3ccc(C)cc3n(Cc3ccc(C)cc3)c2=O)cc1 | > 50 µM (inactive)
Cc1ccc(NC(=O)[C@@H]2CCCN2S(=O)(=O)c2cccc3nonc23)c(C)c1 | > 50 µM (inactive)
O=C(NCc1ccc(Cl)cc1)C1CCN(S(=O)(=O)c2cccc3nonc23)CC1 | > 50 µM (inactive)
Cc1ccc(Cl)cc1NC(=O)[C@@H]1CCCN1S(=O)(=O)c1cccc2cccnc12 | 13 µM
Cc1ccc(Cn2c(=O)n(Cc3ccc(C(=O)N4CCCCC4)cc3)c(=O)c3ccccc32)cc1 | 5.12 µM
COCCCNC(=O)c1ccc(Cn2c(=O)c3ccc(C(F)(F)F)cc3n(Cc3ccc(C)cc3)c2=O)cc1 | > 50 µM (inactive)
COc1ccccc1NC(=O)[C@@H]1CCCN1S(=O)(=O)c1cccc2nonc12 | > 50 µM (inactive)
O=C(NCc1cccc(Cl)c1)C1CCN(S(=O)(=O)c2cccc3nonc23)CC1 | > 50 µM (inactive)
Cc1ccc(Cn2c(=O)n(Cc3ccc(C(=O)N4CCOCC4)cc3)c(=O)c3ccccc32)cc1 | 16.6 µM
COCCNC(=O)c1ccc(Cn2c(=O)c3ccccc3n(Cc3ccc(C)cc3)c2=O)cc1 | > 50 µM (inactive)
Cc1ccc(CNC(=O)C2CCN(S(=O)(=O)c3cccc4nonc34)CC2)c(C)c1 | > 50 µM (inactive)
COCCCNC(=O)c1ccc(Cn2c(=O)c3ccc(OC)cc3n(Cc3ccc(C)cc3)c2=O)cc1 | 11.7 µM
Cc1ccc(Cn2c(=O)n(Cc3ccc(C(=O)NC4CCCCC4)cc3)c(=O)c3ccccc32)cc1 | > 50 µM (inactive)
Cc1ccc(Cn2c(=O)n(Cc3ccc(C(=O)N4CCCC4)cc3)c(=O)c3ccccc32)cc1 | 4.6 µM
Cc1ccc(Cn2c(=O)n(Cc3ccc(C(=O)N(C)C)cc3)c(=O)c3ccccc32)cc1 | 11 µM
